Screening data: PubChem BioAssay, Broad Institute
A1 apoptosis 2 – A1 inhibition read as caspase activation | MEF A1-2A-BIM cells, caspase-Glo luminescence, 3 h; percent of clofoctol response, DMSO zero | caspase activation, % (concentration not given with the values) | 24,000 tested, under 10 active; in the data active = caspase activation above about 5.9%; inconclusive = no clear call, values can overlap the other calls; inactive = below about 2.2%
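Evaluation: Caspase-3/7 activity from luminescence increase | Assay system: A1-2A-BIM mouse embryonic fibroblasts | Quantity: 2500 MEF cells/well | Medium: RPMI-1640 plus 10% FBS | Detection: Caspase-Glo 3/7 luminescence, 1 h at room temperature | Dosing: 50 nL compound per well, pinned | Timing: Cells settled overnight, compound exposure 3 h at 37 °C, 5% CO2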
INS-1E ATP HTS – preserves ATP levels in cytokine-treated INS-1E cells; INS-1E cytokine-induced death, ATP luminescence, 48 h; normalised: neutral wells 0, positive control 100; 20,000 tested, 0.1% active; protection from cytokine-induced ATP loss, % at 10 µM;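 active = mean replicate protection from cytokine-induced ATP loss at least 50% and at least 75% of replicates each reaching 50%; inconclusive = meets only one of the two criteria, mean or replicate share; inactive = fails both the mean and replicate share criteria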
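Assay system – rat INS-1E insulinoma cell line · Quantity – 8000 cells per well · Buffer or medium – RPMI without phenol red, 5% FBS · Schedule – 48 h co-treatment, 10 min post-lysis read · Technique – luminescent ATP assay (CellTiter-Glo)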
T cruzi intra – intracellular Trypanosoma cruzi inhibition. intracellular Trypanosoma cruzi in host cells, plate reader. activity score (inhibition), % at 5.01 µM. 22,000 tested, 4.9% active. AID 651903; in the data active = activity score above about 55%; inconclusive = no clear call, values can overlap the other calls;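 note: parasites and compound incubated about four days before reading; 0% = median of neutral control wells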
The depositor's hits bear a star; ? = inconclusive; . = no result shown. This is one part of a sample in which hits are shown more often than they occur.

SMILES	A1 apoptosis 2	INS-1E ATP HTS	T cruzi intra
C[C@H](CO)N1C[C@H](C)[C@H](CN(C)Cc2ccc(Oc3ccccc3)cc2)Oc2ccc(NC(=O)CCC(F)(F)F)cc2CC1=O	.	-16	22
COc1ccc(S(=O)(=O)Nc2ccc3c(c2)C(=O)N([C@H](C)CO)C[C@H](C)[C@@H](CN(C)Cc2ccc(Cl)c(Cl)c2)OCCCC[C@@H](C)O3)cc1	-1	-69	73*
C[C@H]1CN([C@@H](C)CO)C(=O)Cc2cc(NC(=O)Cc3cn(C)c4ccccc34)ccc2O[C@H]1CN(C)Cc1ccc(-c2ccccc2)cc1	-1	-38	43
COC(=O)CCCCCCC(=O)N/N=C/[C@@H]1CCCN1C(=O)OC(C)(C)C	0	-2	1
C[C@H](CO)N1C[C@H](C)[C@H](CN(C)Cc2ccc(C(=O)Nc3ccccc3N)cc2)Oc2ccc(NC(=O)C3CCCCC3)cc2CC1=O	.	29	61*
COc1ccc(CN(C)C[C@H]2Oc3ccc(NC(=O)Nc4ccc(OC)cc4)cc3CC(=O)N([C@H](C)CO)C[C@@H]2C)cc1	0	.	.
C[C@H](CO)N1C[C@H](C)[C@H](CN(C)Cc2ccc(C(F)(F)F)cc2)Oc2ccc(NC(=O)Nc3ccc4c(c3)OCO4)cc2CC1=O	-1	-29	67*
COC(=O)[C@H](Cc1ccccc1)N1C(=O)O[C@H](Cc2ccccc2)[C@@H]1/C=C/C1CC1	0	.	.
Cc1[nH]cnc1/C=N/NC(=O)CCCCC(=O)NO	1	14	-4
COC(=O)CCCCCCC(=O)N/N=C/C[C@H](C)CCC=C(C)C	0	-6	6
CC(C)=CCC[C@H](C)C/C=N/NC(=O)CCCCCCC(=O)O	0	0	-14
C[C@H]1CN([C@@H](C)CO)C(=O)c2cccc(NC(=O)Nc3ccc(C(F)(F)F)cc3)c2O[C@@H]1CN(C)Cc1ccc(C(F)(F)F)cc1	-2	-109	35
O=C(CCCCCCC(=O)Nc1ccccc1O)N/N=C/c1ccccc1Br	.	0	1
C[C@@H]1CN([C@@H](C)CO)C(=O)c2cccc(NC(=O)Nc3ccc(F)cc3)c2O[C@H]1CN(C)Cc1ccc(C(=O)Nc2ccccc2N)cc1	.	2	73*
C[C@@H]1CN([C@@H](C)CO)C(=O)c2cc(NS(=O)(=O)c3cccs3)ccc2O[C@@H]1CN(C)Cc1ccc(C(=O)Nc2ccccc2N)cc1	.	38	48
CC(C)(C)NC(=O)C(OC(=O)c1ccccc1)c1ccco1 (stereo unspecified)	0	.	.
C[C@H]1CN([C@@H](C)CO)C(=O)c2cccc(NC(=O)Nc3ccc(C(F)(F)F)cc3)c2O[C@@H]1CN(C)S(=O)(=O)c1ccc(F)cc1	.	-18	21
COc1ccc(/C=N/NC(=O)c2cccc(C(=O)NO)c2)cc1OC	.	5	-3
C[C@@H]1CCCCO[C@@H](CN(C)Cc2ccc(C(F)(F)F)cc2)[C@@H](C)CN([C@H](C)CO)C(=O)c2cc(NC(=O)Nc3ccc(F)cc3)ccc2O1	.	-4	79*
O=C(N/N=C/c1c[nH]c2ccccc12)c1ccccn1	-9	16	-5
C/C=C/[C@H](CC(=O)N(CCO)Cc1ccccc1)[Si](C)(C)c1ccc(OC)cc1	0	.	.
COc1cc(Br)c(/C=N/NC(=O)CCCCCCC(=O)O)cc1OC	0	5	-20
C[C@@H]1CN([C@H](C)CO)C(=O)Cc2cc(NS(=O)(=O)c3ccc(Cl)cc3)ccc2O[C@@H]1CN(C)Cc1ccc2c(c1)OCO2	.	-11	60*
C[C@@H]1CCCCO[C@H](CN(C)Cc2ccccc2)[C@H](C)CN([C@@H](C)CO)C(=O)c2cc(NC(=O)Nc3ccc(C(F)(F)F)cc3)ccc2O1	-1	.	.
C[C@H](CO)N1C[C@H](C)[C@H](CN(C)Cc2ccc(C(=O)Nc3ccccc3N)cc2)Oc2c(NC(=O)Nc3ccc(C(F)(F)F)cc3)cccc2C1=O	.	-18	61*
SMILES	A1 apoptosis 2	INS-1E ATP HTS	T cruzi intra
C[C@H]1CCCCO[C@H](CN(C)C(=O)NC2CCCCC2)[C@@H](C)CN([C@@H](C)CO)C(=O)c2cc(NC(=O)Nc3ccc(C(F)(F)F)cc3)ccc2O1	0	.	.
C[C@@H]1CN([C@@H](C)CO)C(=O)Cc2cc(NS(=O)(=O)c3ccccc3)ccc2O[C@@H]1CN(C)Cc1ccc(Cl)c(Cl)c1	.	-28	53
Cc1ncc(CO)c(/C=N/NC(=O)CCCCCC(=O)O)c1O	1	0	-18
NC(=O)[C@@H]1[C@H]2C(=O)O[C@H](c3ccccc3)[C@H](c3ccccc3)N2[C@H](c2ccccc2OCCO)[C@@]12C(=O)Nc1ccc(C#CC3(O)CCCCCC3)cc12	0	.	.
C[C@H]1CN([C@@H](C)CO)C(=O)Cc2cc(NC(=O)Nc3cccc4ccccc34)ccc2O[C@@H]1CN(C)Cc1ccc(C(=O)Nc2ccccc2N)cc1	-2	-14	38
CCN(CC)c1ccc(/C=N/NC(=O)c2ccccn2)c(O)c1	-10	.	.
COc1cc(Br)cc(/C=N/NC(=O)CCCCCCC(=O)O)c1O	0	13	-10
C[C@@H]1CN([C@H](C)CO)C(=O)c2cccc(NC(=O)c3ccc(-c4nccs4)cc3)c2O[C@@H]1CN(C)Cc1ccc(Oc2ccccc2)cc1	.	-52	42
C[C@@H]1CN([C@H](C)CO)C(=O)c2cc(NC(=O)Nc3cccc4ccccc34)ccc2O[C@H]1CN(C)Cc1ccc(-c2ccccc2)cc1	0	-12	86*
C[C@H](CO)N1C[C@H](C)[C@@H](CN(C)Cc2ccncc2)Oc2ccc(NC(=O)Nc3ccc(C(F)(F)F)cc3)cc2CC1=O	0	.	.
O=C(O)CCCCCC(=O)N/N=C/c1cc(F)ccc1O	0	4	-12
Cc1ccc(S(=O)(=O)Nc2ccc3c(c2)CC(=O)N([C@@H](C)CO)C[C@@H](C)[C@H](CN(C)Cc2ccc(C(F)(F)F)cc2)O3)cc1	0	.	.
C[C@@H]1CCCCO[C@H](CN(C)CC2CCCCC2)[C@@H](C)CN([C@H](C)CO)C(=O)c2cc(NC(=O)Nc3ccc4c(c3)OCO4)ccc2O1	.	-14	79*
C[C@@H]1CCCCO[C@H](CN(C)C(=O)Nc2ccc(C(F)(F)F)cc2)[C@@H](C)CN([C@H](C)CO)C(=O)c2cc(NC(=O)NC3CCCCC3)ccc2O1	.	-4	68*
O=C(NO)c1cccc(C(=O)N/N=C/C2=CCCCC2)c1	-1	-4	-3
O=C(CCCCCC(=O)Nc1ccccc1O)N/N=C/c1ccc(Br)cc1	.	0	-1
C[C@H](CO)N1C[C@H](C)[C@H](CN(C)Cc2ccncc2)Oc2ccc(NC(=O)Nc3ccc(C(F)(F)F)cc3)cc2CC1=O	-1	-19	61*
C[C@@H]1CN([C@@H](C)CO)C(=O)c2cc(NC(=O)Nc3ccc(F)cc3)ccc2O[C@@H](C)CCCCO[C@H]1CN(C)CC1CC1	1	.	.
C[C@H](CO)N1C[C@H](C)[C@H](CN(C)Cc2ccc(Cl)c(Cl)c2)Oc2ccc(NS(=O)(=O)c3ccc(F)cc3)cc2C1=O	-1	-9	8
Cc1ccc(S(=O)(=O)N(C)C[C@@H]2Oc3c(NC(=O)CCCCCC(=O)Nc4ccccc4N)cccc3C(=O)N([C@H](C)CO)C[C@@H]2C)cc1	-1	-3	73*
COC(=O)CCCCCCC(=O)N/N=C/c1coc2ccccc2c1=O	1	11	-4
